From PubChem BioAssay
PKA-R1A act – activators of PKA-R1A complex; P00514+P68181; PKA-R1A dissociation, Cy5-IP20 fluorescence polarization; scaled: DMSO 0%, 113 µM cGMP 100%; activation, % at 11.4 µM; actives 0.083% (n = 340,000); AID 504707;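 active means percent activation above the mean of all tested compounds plus 3 SD, cut at about 19% in these data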;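 further: higher means more PKAc released from R1A so a rise in polarization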
PKA-R2B activ – PKA-R2B complex activation. P22694+P31323. PKA-R2B holoenzyme dissociation, Cy5-IP20 fluorescence polarization; R2B truncated from residue 108, S112A mutant; 0% DMSO only, 100% 113 µM cGMP. activation, % at 11.4 µM. actives 0.079% (n = 340,000);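 active means activation above a cutoff set at the mean over all compounds plus 3 SD, cut at about 18% in these data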;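 further: higher means more holoenzyme dissociation and a rise in polarization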
T cell HTS – T cell immune modulators affecting CD8 T cell-vesicle binding; 2C CD8+ T cell-vesicle binding, flow cytometry; active compounds read low; response (vesicle binding), % at 7 µM; actives 0.068% (n = 330,000);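 active means response, share of CD8 T cells binding vesicles, and their 90th percentile fluorescence all below set limits, cut at about 80% in these data, passing the limit was not always enough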;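 further: values below 100% mean blocked vesicle binding to the CD8+ T cells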
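System: murine 2C transgenic CD8+ T lymphocytes; also added: QL9-loaded Drosophila micro-vesicles; times: binding 1.5 h at 37 °C; measured by: flow cytometry, PE anti-B7-1 (FL2) versus Alexa647 anti-CD8 (FL8), PFA-fixed; control set: Peptide-free naked vesicles (low) and QL9 vesicles with 0.7% DMSO vehicle (high)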
PfG6PD inh – PfG6PD (Plasmodium falciparum) enzyme inhibition; PfGluPho enzyme, NADPH resazurin-diaphorase fluorescence; inhibition, % at 20 µM; actives 0.78% (n = 350,000); AID 504690;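 active means inhibition reaching at least a set limit at 20 µM in the primary screen, cut at about 59% in these data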;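 further: 0% = DMSO wells with substrate and 100% = DMSO wells lacking glucose-6-phosphate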
ATG4B inh – inhibitors of human ATG4B cysteine protease; ATG4B cleavage of LC3-PLA2, NBD-HPC fluorescence, 1 h; Q9Y4P1; actives 0.51% (n = 340,000); inhibition, % at 8.33 µM; in the data active means inhibition above about 40%
Target sequence (Q9Y4P1 whole entry, looked up): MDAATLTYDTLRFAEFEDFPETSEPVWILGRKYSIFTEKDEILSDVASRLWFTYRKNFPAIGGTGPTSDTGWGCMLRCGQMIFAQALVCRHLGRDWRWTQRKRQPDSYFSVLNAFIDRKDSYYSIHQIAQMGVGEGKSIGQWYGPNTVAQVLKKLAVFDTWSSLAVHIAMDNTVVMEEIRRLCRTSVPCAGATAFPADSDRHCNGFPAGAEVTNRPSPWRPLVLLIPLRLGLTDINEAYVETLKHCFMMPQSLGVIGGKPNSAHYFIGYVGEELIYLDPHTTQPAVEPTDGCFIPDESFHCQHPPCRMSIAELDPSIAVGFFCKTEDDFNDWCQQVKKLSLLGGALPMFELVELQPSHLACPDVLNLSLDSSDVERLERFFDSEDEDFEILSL
HKDC1 inhibitor – blocks human hexokinase HKDC1 activity; Q2TB90; recombinant HKDC1, G6PDH/diaphorase resazurin coupled fluorescence; inhibition, % at 20 µM; actives 0.16% (n = 340,000); AID 493160;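 active means inhibition above about 35% when tested at 20 µM, limit read from the data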;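 further: plate controls were DMSO wells with enzyme for no effect and DMSO wells lacking enzyme for full effect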
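Test system: recombinant HKDC1 (HK5) hexokinase enzyme, produced in-house / Doses: 20 µM test compound, 1% DMSO / Timing: 90 min, room temperature / Detection: G6PDH/diaphorase-coupled fluorescence, 1 mM NADP, 100 µM resazurin, 525/613 nm / Control set: DMSO wells with and without enzyme mix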
HKDC1 act conf – confirmation of human HKDC1 activators. shares compounds with HKDC1 inhibitor. recombinant HKDC1, G6PDH/diaphorase resazurin fluorescence; active compounds read low. inhibition, % at 20 µM. actives 14% (n = 740). AID 504708;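 active means inhibition at or below a set negative limit, negative inhibition meaning the enzyme was activated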
* marks the source's active call; other numbers are inactive results; i = inactive; . = no result given. Hits are enriched below; roughly 1.6% of the tested compounds scored in any of these assays.

SMILES	PKA-R1A act	PKA-R2B activ	T cell HTS	PfG6PD inh	ATG4B inh	HKDC1 inhibitor	HKDC1 act conf
NC(=S)N=Nc1c(O)cc(O)c2[nH]c(=O)ccc12	-4	1	.	93*	1	35*	27
O=C(CSc1nnc(-c2cccnc2)s1)Nc1ccnc2ccccc12	-2	-20	147	28	-11	35	18
Cc1cc(C)n2nc(SCc3nnc(SCc4ccccc4Cl)s3)nc2n1	-2	-7	368	19	11	41*	43
CC(C)(C)C(=O)Nc1c2c(nn1-c1ccccc1)CSC2	-7	-2	281	-14	3	0	.
COc1cc(/C=C2\SC(=O)N(c3cccc(Cl)c3)C2=O)cc([N+](=O)[O-])c1O	-7	-6	.	-17	3	51*	-13
CCOC(=O)N1CCN(C(=O)COC(=O)Cc2ccc(Cl)cc2)CC1	-4	-3	245	9	-3	-3	.
CC(=NNC(=S)N1CCN(C2CCCCCC2)CC1)c1ccccn1	-2	-12	.	42	13	-42	-40*
Cc1ccc(C)c(-n2c3nc(=O)[nH]c(=O)c-3cc3cc([N+](=O)[O-])ccc32)c1	7	-11	132	48	26	47*	39
Cc1cc(C)nc(NNS(=O)(=O)c2ccc(F)c(Cl)c2)n1	6	0	551	33	0	-4	.
CCOC(=O)c1ccc(NC(=O)CSc2ccc(-c3ccccn3)nn2)cc1	4	-6	246	47	1	37*	31
COCCN(C(=O)COC(=O)c1cc2c(s1)CCC2)c1c(N)n(Cc2ccccc2)c(=O)[nH]c1=O	-5	-7	296	8	15	35*	16
COc1ccccc1NC(=S)NN=C(C)c1ccccn1	-5	-5	.	25	0	-41	-61*
COc1ccc(N(C(=O)CCl)C(C(=O)NCCc2ccccc2)c2cccs2)cc1Cl (stereo not drawn)	-13	-13	122	-1	-3	32	21
O=C(c1ccco1)N1CCN(c2nc(-c3ccc(F)cc3)cs2)CC1	1	0	254	-21	-1	-1	.
CS(=O)(=O)c1ccc2nc(NC(=O)c3ccccc3Br)sc2c1	-1	-15	217	-2	1	-5	.
CC(=O)Nc1nc2[nH]ccc2c(=O)[nH]1	-11	2	.	6	.	.	.
Cc1cc(SCC(=O)c2cccc([N+](=O)[O-])c2)nc(=O)[nH]1	16	3	587	40	-9	-54	6
CN(C)CCCNC(=O)c1cc(C(=O)c2ccccc2)c[nH]1	-5	-6	244	-5	-2	-1	.
COc1c(CC=C(C)C)cc(C2CC(=O)c3c(O)cc(O)cc3O2)cc1CC=C(C)C (stereo not drawn)	16	0	338	18	-11	6	.
O=C(NNC(=O)C1CCC1)c1ccc(F)cc1	2	0	.	-25	.	.	.
Cc1ccccc1Nc1nc(N)nc(CSc2nnc3sc4ccccc4n23)n1	12	-4	382	35	-2	36*	33
CS(=O)(=O)c1ccc(C(=O)OCC(=O)NC(=O)Cc2ccccc2)cc1	6	8	265	0	-1	35	-19
Cc1ccc2cc(C=C(C#N)C#N)c(N3CCCCC3)nc2c1	2	-8	i	-8	4	41*	-11
Cc1cccc(C)c1NC(=O)CSc1nc(COc2ccccc2)nc2ccccc12	1	12	250	3	-10	-9	.
C=CCn1c(SCC(=O)Nc2sc3c(c2C#N)CCC(C)C3)nc2cc(C(=O)O)ccc2c1=O (stereo not drawn)	-10	-4	436	-47	0	39*	33
SMILES	PKA-R1A act	PKA-R2B activ	T cell HTS	PfG6PD inh	ATG4B inh	HKDC1 inhibitor	HKDC1 act conf
Cc1ccc(/C=C/C(=O)c2ccc([N+](=O)[O-])o2)cc1	.	.	200	36	-1	46*	19
COc1ccccc1CN(C(=O)CNC(=O)c1ccco1)C(C(=O)NCC1CCCO1)c1ccc(OC)c(OC)c1 (stereo not drawn)	4	-1	144	-9	2	5	.
O=S(=O)(CCSc1nc2ccccc2s1)c1nc2ccccc2s1	-4	-8	657	27	1	39*	0
Cc1ccc2c(c1)N(C(=O)CCC(=O)NCc1cccc(F)c1)CCO2	3	-9	471	13	-13	1	.
Nc1ccc(S(=O)(=O)c2ccc(NC(=O)c3cccnc3)cc2)cc1	8	4	.	15	-6	2	.
O=C1NC(=S)S/C1=C\C=C\c1ccc([N+](=O)[O-])o1	2	-6	.	34	10	38*	19
O=C(CS(=O)(=O)c1c[nH]c2ccccc12)Nc1ccc(F)cc1	-9	0	114	11	-6	-4	.
CCCc1nc2oc3c(OC)ncnc3c2c2c1COC(C)(C)C2	-7	6	377	46	-17	37*	42
O=C(/C=C(\O)c1ccccc1)C(=O)NNC(=O)c1ccccc1	0	-6	93	-29	-8	-8	.
CC(=O)c1ccc2c(c1)C1C=CCC1C(C(=O)O)N2 (stereo not drawn)	.	.	.	28	27	34	36
CC(O)[C@@]1(O)CC[C@H]2[C@@H]3CC[C@H]4C[C@@H](O)CC[C@]4(C)C3=CC[C@@]21C (stereo partly drawn)	-1	-20	247	-13	3	-4	.
NC(=O)C1CCN(CC(=O)Nc2ccccc2Sc2ccccc2)CC1	7	4	220	6	10	9	.
O=c1nc(/C=C/c2cc([N+](=O)[O-])ccc2Cl)cc(C(F)(F)F)[nH]1	-14	-18	445	13	-1	30	17
Cc1[nH]c(=O)[nH]c(=O)c1S(=O)(=O)Nc1cccc(C(F)(F)F)c1	2	1	180	-6	6	-2	.
Cn1c(=O)[nH]c(=O)c2c1[nH]c(=S)n2Cc1ccc(Cl)cc1	15	9	185	51	6	-7	.
O=C(O)c1ccc(NC2=C(Cl)C(=O)c3ccccc3C2=O)cc1	11	7	143	-89	-2	-131	-94*
Oc1c(C=Nc2ccccc2)sc(=S)n1Cc1ccccc1	1	-4	314	8	28	-7	.
